This note sets out measurements from paper PMC6130786 (ACS Omega, 2018).

A word on the Ki: it is the equilibrium dissociation constant of an inhibitor or competing ligand from its target.

The structures appear in SMILES notation.

One assay has as its target Aβ fibrils (Homo sapiens, UniProt P05067). Nature of the assay: Thioflavin-T competition binding assay, Aβ fibrils. In short, it runs like this:
(§1)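 Fibrils were prepared per earlier work and held fixed at 1 μM. Thioflavin-T was 50 nM with Aβ fibrils and 4 μM with tau fibrils. Test compound at varying concentrations was diluted in 30 mM Tris-HCl pH 7.4 with 0.1% BSA. Incubation was 1.5 h at room temperature, and fluorescence was read at ex 440/30, em 485/20. EC50 came from a one-site competitive fit, Ki = EC50/(1+[ligand]/Kd), as mean ± SD of two assays.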

A further assay deals with tau fibrils (Homo sapiens, UniProt P10636). As to the kind of experiment: Thioflavin-T competition binding assay, tau fibrils. In short, it runs like this: as §1
tau fibrils, sequence (P10636 560-692 limits assumed): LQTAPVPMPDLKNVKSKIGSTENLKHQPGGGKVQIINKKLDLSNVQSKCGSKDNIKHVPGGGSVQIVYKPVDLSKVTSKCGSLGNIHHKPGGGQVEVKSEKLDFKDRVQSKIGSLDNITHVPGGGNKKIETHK

Aβ fibrils, sequence (P05067 672-713): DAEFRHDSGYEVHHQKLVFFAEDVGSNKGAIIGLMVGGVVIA

As to `COc1ccc(/C=C/C(=O)c2nc3ccccc3s2)cc1` [Compound 4, (E)-1-(Benzo[d]thiazol-2-yl)-3-(4-methoxyphenyl)prop-2-en-1-one], the figures for the Ki at Aβ fibrils and at tau fibrils were 353 ± 29.7 nM and 716 ± 58.7 nM, respectively.

`CN(C)c1ccc(/C=C/C(=O)c2nc3ccccc3s2)cc1` [Compound 5, (E)-1-(Benzo[d]thiazol-2-yl)-3-(4-(dimethylamino)phenyl)prop-2-en-1-one] had an inhibitory constant (Ki) on Aβ fibrils of 91 ± 12.7 nM.

Take `O=C(/C=C/c1ccc([N+](=O)[O-])cc1)c1nc2ccccc2s1` [Compound 6, (E)-1-(Benzo[d]thiazol-2-yl)-3-(4-nitrophenyl)prop-2-en-1-one]: at Aβ fibrils, the Ki stood at 89 ± 26.9 nM.

`COc1ccc(/C=C/C(=O)c2nccs2)cc1` [Compound 7, (E)-3-(4-Methoxyphenyl)-1-(thiazol-2-yl)prop-2-en-1-one]: the results for the Ki at Aβ fibrils and at tau fibrils were above 500 nM and above 1000 nM, respectively.

For `CN(C)c1ccc(/C=C/C(=O)c2nccs2)cc1` [Compound 8, (E)-3-(4-(Dimethylamino)phenyl)-1-(thiazol-2-yl)prop-2-en-1-one], the Ki was determined as 505 ± 49.5 nM at Aβ fibrils and 401 ± 118 nM at tau fibrils.

With `O=C(/C=C/c1ccc([N+](=O)[O-])cc1)c1nccs1` [Compound 9, (E)-3-(4-Nitrophenyl)-1-(thiazol-2-yl)prop-2-en-1-one], on Aβ fibrils, affinity was put at a Ki of 404 ± 80.6 nM.

Regarding `COc1ccc(-c2cc(-c3nccs3)on2)cc1` [Compound 10, 3-(4-Methoxyphenyl)-5-(thiazol-2-yl)isoxazole], the Ki at Aβ fibrils and on tau fibrils was above 1000 nM in each case.

As to `COc1ccc(-c2cc(-c3nccs3)n[nH]2)cc1` [Compound 12, 2-(5-(4-Methoxyphenyl)-1H-pyrazol-3-yl)thiazole], the Ki at Aβ fibrils and on tau fibrils was above 1000 nM each time.

On to `COc1ccc(/C=C/c2cc(-c3nccs3)[nH]n2)cc1` [Compound 13, (E)-2-(3-(4-Methoxystyryl)-1H-pyrazol-5-yl)thiazole], for which the Ki was 327 ± 76.4 nM at Aβ fibrils and above 1000 nM at tau fibrils.
